In ChEMBL document CHEMBL1781992, “A novel monocarbonyl analogue of curcumin, (1E,4E)-1,5-bis(2,3-dimethoxyphenyl)penta-1,4-dien-3-one, induced cancer cell H460 apoptosis via activation of endoplasmic reticulum stress signaling pathway” (J Med Chem, 2011):
Activity calls are given as the source filed them. The calls are words filed in the database; no cut-off is given here.

Key:
NCI-H460 [1] = assay: Induction of apoptosis in human NCI-H460 cells assessed as late apoptotic cells at 20 uM after 6 hrs by annexinV-propidium iodide staining based flow cytometric analysis relative to control; type: functional
How it was run: (§1)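 H460 cells plated for 6 h, then treated with 5, 10 or 20 μM. Cells washed, trypsin-EDTA detached and resuspended in PBS, then stained with annexin V and propidium iodide plus RNase and 0.1% Triton X-100 for 30 min at 37 °C before flow cytometry. Figure legend gives 6 h incubation.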

NCI-H460 [2] = assay: Induction of apoptosis in human NCI-H460 cells assessed as late apoptotic cells at 5 uM after 6 hrs by annexinV-propidium iodide staining based flow cytometric analysis relative to control; type: functional; how it was run: as §1
NCI-H460 [3] = assay: Induction of apoptosis in human NCI-H460 cells after 6 hrs by Flow cytometric analysis; type: functional, cell-based; how it was run: as §1
[4] = biological target: Transcription factor Jun (Homo sapiens) (UniProt P05412); assay: Induction of c-Jun phosphorylation in human NCI-H460 cells at 20 uM after 12 hrs by Western blot analysis; type: cell-based
Chain of Transcription factor Jun (Homo sapiens) (P05412 whole entry): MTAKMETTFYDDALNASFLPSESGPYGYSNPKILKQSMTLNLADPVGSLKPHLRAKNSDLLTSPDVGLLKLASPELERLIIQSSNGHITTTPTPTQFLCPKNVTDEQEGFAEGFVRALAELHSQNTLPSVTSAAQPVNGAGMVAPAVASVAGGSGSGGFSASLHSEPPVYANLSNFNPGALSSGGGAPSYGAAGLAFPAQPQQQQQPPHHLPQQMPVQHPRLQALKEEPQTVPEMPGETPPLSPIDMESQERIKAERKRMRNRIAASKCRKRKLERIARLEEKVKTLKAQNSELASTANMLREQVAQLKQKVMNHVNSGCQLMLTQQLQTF
How it was run: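 H460 cells cultured in RPMI 1640 with 5% heat-inactivated FBS at 37 C, 10% CO2; exposed to 20 μM for a time course. Lysed at 0 C in Tris-HCl pH 7.4 buffer with NP40, SDS, and protease/phosphatase inhibitors. Phospho-c-Jun detected by Western blot with chemiluminescence, actin as loading control; band density quantified.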

NCI-H460 [5] = assay: Induction of CHOP protein expression in human NCI-H460 cells at 20 uM after 6 to 24 hrs by Western blot analysis; type: functional, cell-based
How it was run: (§2)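 H460 cells treated for 6–24 h, or across a range of concentrations. CHOP protein measured by Western blot, densitometry expressed as percent of control; Student's t test.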

NCI-H460 [6] = assay: Induction of XBP-1 protein level in human NCI-H460 cells at 20 uM after 6 hrs by Western blot analysis
NCI-H460 [7] = assay: Cytotoxicity against human NCI-H460 cells assessed as reduction of cell viability at 5 to 30 uM after 24 hrs by CellTiter-Glo analysis; type: functional, cell-based
How it was run: (§3)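 H460 cells (5 × 10^3/well) seeded overnight, then given fresh medium containing compound from DMSO stock (final 5, 10, 20 μM; 2.5–30 μM in the figure) for 24 h. Viability measured with CellTiter-Glo and expressed as percent of vehicle-treated cells; Student's t test.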

NCI-H460 [8] = assay: Induction of apoptosis in human NCI-H460 cells assessed as viable cells at 20 uM after 6 hrs by annexinV-propidium iodide staining based flow cytometric analysis relative to control; type: functional; conditions: NCI-H460, 6 h, read-out: Activity; how it was run: as §1
NCI-H460 [9] = assay: Induction of apoptosis in human NCI-H460 cells assessed as non-viable necrotic cells at 20 uM after 6 hrs by annexinV-propidium iodide staining based flow cytometric analysis relative to control; type: functional; how it was run: as §1
NCI-H460 [10] = assay: Induction of apoptosis in human NCI-H460 cells assessed as early apoptotic cells at 5 uM after 6 hrs by annexinV-propidium iodide staining based flow cytometric analysis relative to control; type: functional; how it was run: as §1
NCI-H460 [11] = assay: Antitumor activity against human NCI-H460 cells xenografted in ip dosed nude Balb/cA mouse assessed as decrease in tumor volume administered qd for 20 days; type: functional, organism-based
How it was run: (§4)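 BALB/cA nu/nu female athymic mice bearing sc right-flank xenografts (3 × 10^6 H460 cells in PBS); once-daily ip dosing began on day 10, when tumors reached 100–300 mm3. Water-soluble liposome preparation in PBS at 10 or 50 mg/kg; controls received liposome vehicle in PBS. Volume = lw²/2; T/C read on day 22. Seven mice per group, mean ± SD; Student's t test.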

Mus musculus [12] = assay: Toxicity in ICR mouse assessed as organ weight change at 400 to 800 mg/kg; type: organism-based; design: dose 400-800 mg/kg; conditions: in vivo
NCI-H460 [13] = assay: Increase in p53 expression in human NCI-H460 cells after 1 to 12 hrs by Western blot analysis; type: functional, cell-based
How it was run: (§5)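 H460 cells exposed to 20 μM for varying times, or to a range of concentrations for 12 h. Lysates made in Tris-HCl pH 7.4/NaCl/NP40/SDS buffer with protease and phosphatase inhibitors, then probed for p53 by Western blot with chemiluminescent detection; bands quantified by densitometry.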

NCI-H460 [14] = assay: Antitumor activity against human NCI-H460 cells xenografted in nude Balb/cA mouse assessed as decrease in tumor volume at 50 mg/kg, ip qd for 20 days measured on day 22 relative to control; type: functional; design: scale not given: the % may be the effect or the level left; conditions: route intraperitoneal; how it was run: as §4
NCI-H460 [15] = assay: Induction of apoptosis in human NCI-H460 cells assessed as viable cells at 10 uM after 6 hrs by annexinV-propidium iodide staining based flow cytometric analysis relative to control; type: functional; conditions: NCI-H460, 6 h, read-out: Activity; how it was run: as §1
NCI-H460 [16] = assay: Increase in p53 expression in human NCI-H460 cells at 20 uM by Western blot analysis; type: functional, cell-based; conditions: TDE = time-dependent effect; how it was run: as §5
NCI-H460 [17] = assay: Induction of apoptosis in human NCI-H460 cells assessed as early apoptotic cells at 10 uM after 6 hrs by annexinV-propidium iodide staining based flow cytometric analysis relative to control; type: functional; how it was run: as §1
NCI-H460 [18] = assay: Induction of apoptosis in human NCI-H460 cells at 5 to 30 uM after 24 hrs by flow cytometric analysis; type: functional, cell-based
NCI-H460 [19] = assay: Cytotoxicity against human NCI-H460 cells assessed as reduction of cell viability at 5 to 20 uM after 24 hrs by CellTiter-Glo analysis; type: functional, cell-based; how it was run: as §3
NCI-H460 [20] = assay: Induction of CHOP protein expression in human NCI-H460 cells at 20 uM after 12 hrs by Western blot analysis; type: functional, cell-based; how it was run: as §2
Mus musculus [21] = assay: Toxicity in ICR mouse assessed as body weight change at 400 to 800 mg/kg; type: organism-based; design: dose 400-800 mg/kg; conditions: in vivo
[22] = biological target: Transcription factor Jun (Homo sapiens) (UniProt P05412); assay: Induction of c-Jun phosphorylation in human NCI-H460 cells at 20 uM by Western blot analysis; type: cell-based; conditions: TDE = time-dependent effect
How it was run: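 H460 cells in RPMI 1640 with 5% FBS, treated at 20 μM for 12 h. Lysates in Tris-HCl pH 7.4, NP40, SDS buffer with protease/phosphatase inhibitors. p-c-Jun examined by Western blot with HRP secondary and chemiluminescence, actin as equal-loading control.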

NCI-H460 [23] = assay: Induction of GRP78 protein expression in human NCI-H460 cells at 5 to 20 uM after 3 hrs by Western blot analysis; type: functional, cell-based
How it was run: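 H460 cells treated for 3 h; GRP78 protein detected by Western blot with actin as loading control.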

NCI-H460 [24] = assay: Cytotoxicity against human NCI-H460 cells transfected with lentivirus carrying CHOP siRNA assessed as reduction of cell viability at 10 uM after 24 hrs by CellTiter-Glo analysis; type: functional, cell-based
How it was run: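 H460 cells infected with lentivirus carrying CHOP siRNA or nonspecific siRNA; 48 h later treated with 10 μM for 24 h. Survival measured with CellTiter-Glo as percent of nontransfected DMSO-treated cells.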

NCI-H460 [25] = assay: Induction of apoptosis in human NCI-H460 cells assessed as non-viable necrotic cells at 10 uM after 6 hrs by annexinV-propidium iodide staining based flow cytometric analysis relative to control; type: functional; how it was run: as §1
NCI-H460 [26] = assay: Induction of GRP78 mRNA expression in human NCI-H460 cells at 5 to 20 uM after 3 hrs by real time quantitative PCR analysis; type: functional, cell-based
How it was run: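 H460 cells treated across a concentration range for 3 h. GRP78 mRNA quantified by RT-qPCR, normalized to β-actin and expressed as percent of vehicle.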

`COc1cccc(/C=C/C(=O)/C=C/c2cccc(OC)c2OC)c1OC` was tested, and the Activity (NCI-H460 [1]) was 11.56%, the Activity (NCI-H460 [2]) was 2.62% and the Activity (NCI-H460 [3]) was “Dose-dependent effect”. The Activity [4] was “Active”, the Activity (NCI-H460 [5]) was “Active” and the Activity (NCI-H460 [6]) was “Active”. The Activity (NCI-H460 [7]) was “Active”, the viability at 20 µM (NCI-H460 [8]) was 57.3% and the Activity (NCI-H460 [9]) was 1.48%. For the same molecule, the Activity (NCI-H460 [10]) was 7.44%, the Activity (NCI-H460 [11]) was “Dose-dependent effect” and the Activity (Mus musculus [12]) was “Non-toxic”. For the same molecule, the Activity (NCI-H460 [13]) was “Dose-dependent effect”, the Activity (NCI-H460 [14]) was 46.5% and the viability at 10 µM (NCI-H460 [15]) was 72.5%. For the same molecule, the Activity (NCI-H460 [16]) was “tde”, the Activity (NCI-H460 [17]) was 22.74% and the Activity (NCI-H460 [18]) was “Active”. The Activity (NCI-H460 [19]) was “Active”, the Activity (NCI-H460 [20]) was “Active” and the Activity (Mus musculus [21]) was “Non-toxic”. The Activity [22] was “tde”, the Activity (NCI-H460 [23]) was “Active” and the Activity (NCI-H460 [24]) was “inactive”. For the same molecule, the Activity (NCI-H460 [25]) was 1.49% and the Activity (NCI-H460 [26]) was “Active”.
